The source of these data is ChEMBL document CHEMBL4177753, “Structural Modification of Natural Product Ganomycin I Leading to Discovery of a α-Glucosidase and HMG-CoA Reductase Dual Inhibitor Improving Obesity and Metabolic Dysfunction in Vivo” (J Med Chem, 2018).

In general, half-life refers to the time needed for the level to fall by half in the phase considered.

Active and inactive are the calls of the source.

The nature of data set [1]: Half life in Sprague-Dawley rat at 2 mg/kg, po. It is filed as ADME, organism-based. Particulars: in vivo. In outline: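 Male Sprague-Dawley rats (n = 6, 0.21–0.23 kg), single oral dose 2.0 mg/kg. Orbital blood sampled 0–16 h into heparinized tubes. Plasma was protein-precipitated with methanol, with internal standard added. Quantified by UPLC-ESI(+)-QTOF-MS in SIM mode on a C18 column with a methanol/0.3% formic acid water gradient. Linear range 0.54–107 ng/ml.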

The subject of data set [2] is Mus musculus. As to the kind of experiment: Downregulation of Nos2 mRNA expression in ob/ob mouse ileum at 3 mg/kg administered daily via oral gavage for 31 days by RNA-seq analysis. Format: functional, organism-based.
For data set [3], the system named is Mus musculus. Kind of data set: Hypolipidemic activity in ob/ob mouse assessed as decrease in plasma triglyceride levels at 3 mg/kg administered daily via oral gavage for 31 days relative to vehicle-treated control. It is filed as functional. Also on record: scale not given: the % may be the effect or the level left.
In data set [4] the test system is Mus musculus. Kind of data set: Reduction of plasma LPS levels in ob/ob mouse at 3 mg/kg administered daily via oral gavage for 31 days by ELISA relative to vehicle-treated control. It is filed as functional. Details: scale not given: the % may be the effect or the level left. In a few lines: (§1)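 Male ob/ob mice treated daily by gavage (soybean vehicle); plasma LPS and TNF-α quantified by ELISA kits. For antibiotic groups, ob/ob mice first received an oral antibiotic cocktail (ampicillin 1 g/L, vancomycin, neomycin, gentamycin, erythromycin) for three weeks, then 3.0 mg/kg/day; n = 8 per group.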

For data set [5], the system named is Mus musculus. Kind of data set: Reduction of plasma TNF-alpha levels in ob/ob mouse at 3 mg/kg administered daily via oral gavage for 31 days by ELISA relative to vehicle-treated control. It is filed as functional, organism-based. In outline:
as §1

Data set [6] deals with Mus musculus. As to the kind of experiment: Toxicity in C57BL/6J mouse assessed as effect on behavior at 30 mg/kg administered daily via oral gavage for 3 months. Format: organism-based. Particulars: in vivo. In outline: (§2)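 Long-term safety study in C57BL/6J mice, 20 male and 20 female, sorted by gender, blood glucose and body weight into four groups (n = 10 each). Treated groups of each sex got 30.0 mg/kg daily by oral gavage in soybean vehicle. Vehicle groups got an equal volume of soybean. Dosing ran three months, with behavior, survival, body weight, blood glucose, liver function and organ coefficients recorded.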

Data set [7] concerns Mus musculus. As to the kind of experiment: Antiobesity activity in ob/ob mouse assessed as reduction in absolute fat mass at 3 mg/kg administered daily via oral gavage for 31 days. It is filed as functional, organism-based. In a few lines:
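Male ob/ob mice, n = 10 per group, grouped by blood glucose and body weight. Daily gavage at 0.3, 1.0 or 3.0 mg/kg in soybean vehicle, with soybean vehicle controls and C57BL/6J controls. Body weight, cumulative food intake, LEE index, fat mass and lean mass recorded. Mean ± SEM, one-way ANOVA with Tukey test.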

The subject of data set [8] is Mus musculus. As to the kind of experiment: Antiobesity activity in ob/ob mouse assessed as cumulative food intake at 3 mg/kg administered daily via oral gavage for 25 days relative to vehicle-treated control.
Another data set deals with Betaproteobacteria. Kind of data set: Decrease in Betaproteobacteria levels in cecum of ob/ob mouse at 1 to 3 mg/kg administered daily via oral gavage for 31 days by 16S rRNA gene high-throughput sequencing method. Format: functional, organism-based. In outline:
(§3)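 Male ob/ob mice dosed daily by gavage at 1.0 or 3.0 mg/kg, compared with vehicle group. DNA extracted from about 150 mg caecum contents. 16S rRNA V3–V4 region amplified and sequenced on Illumina HiSeq PE250. Community compared by NMDS/MRPP; discriminant taxa identified by LEfSe.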

Data set [9] concerns Mus musculus. Kind of data set: Toxicity in C57BL/6J mouse assessed as effect on survival at 30 mg/kg administered daily via oral gavage for 3 months. It is filed as organism-based. Particulars: in vivo. In a few lines:
as §2

The subject of data set [10] is Mus musculus. Kind of data set: Hypolipidemic activity in ob/ob mouse assessed as decrease in fat deposition in liver at 3 mg/kg administered daily via oral gavage for 31 days by […] staining-based microscopic method. It is filed as functional, organism-based. In outline:
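Male ob/ob mice dosed by gavage (soybean vehicle); liver and abdominal white adipose tissue fixed in 10% formaldehyde-PBS pH 7.4, paraffin-embedded, sectioned, stained with H&E, Oil Red O or sirius red, and examined by light microscopy.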

Data set [11] has as its system Mus musculus. Kind of data set: Hypoglycemic activity in ob/ob mouse assessed as decrease in blood glucose AUC at 0.3 to 3 mg/kg administered daily via oral gavage for 25 days by OGTT. Format: functional, organism-based. In a few lines: (§4)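 Male ob/ob or high-fat-diet C57BL/6J mice dosed daily by gavage at 0.3–3.0 mg/kg. OGTT: glucose 2 g/kg orally after overnight fast. ITT: insulin 0.6 U/kg i.p. after 4 h fast. Glucometer readings at 0, 40, 80 and 120 min; AUC computed from the curves.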

The test system of data set [12] is Mus musculus. Kind of data set: Reduction of plasma LPS levels in ob/ob mouse at 1 mg/kg administered daily via oral gavage for 31 days by ELISA relative to vehicle-treated control. It is filed as functional. Also on record: scale not given: the % may be the effect or the level left. In a few lines:
as §1
A general note: ELISA stands for enzyme-linked immunosorbent assay.

Data set [13] has as its system Mus musculus. Kind of data set: Hypolipidemic activity in antibiotic-treated ob/ob mouse assessed as decrease in plasma free fatty acid levels at 3 mg/kg administered daily via oral gavage for 3 weeks. It is filed as functional, organism-based. In outline:
(§5)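 Male ob/ob mice pretreated three weeks with ampicillin (1 g/L), vancomycin, neomycin, gentamycin and erythromycin. Groups of n = 8 given 3.0 mg/kg/day orally in soybean vehicle versus vehicle. Plasma and hepatic lipids, fasting glucose, OGTT (glucose 2 g/kg after overnight fast) and HbA1c measured.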

Data set [14] has as its system Mus musculus. Kind of data set: Antiobesity activity in antibiotic-treated ob/ob mouse assessed as reduction in weight gain at 3 mg/kg administered daily via oral gavage for 3 weeks. Format: functional, organism-based. In a few lines:
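Male ob/ob mice given drinking water with ampicillin (1 g/L), vancomycin and other antibiotics for three weeks. Groups of n = 8 were dosed at 3.0 mg/kg/day by mouth in soybean vehicle, alongside non-antibiotic ob/ob groups. Weight gain and food intake recorded.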

The next data set has as its system Oscillibacter. As to the kind of experiment: Decrease in Oscillibacter levels in cecum of ob/ob mouse at 3 mg/kg administered daily via oral gavage for 31 days by 16S rRNA gene high-throughput sequencing method. Format: functional, organism-based. In a few lines: as §3
The subject of data set [15] is Mus musculus. Kind of data set: Hypoglycemic activity in antibiotic-treated ob/ob mouse assessed as decrease in HbA1c levels at 3 mg/kg administered daily via oral gavage for 3 weeks. Format: functional, organism-based. In a few lines:
as §5

The test system of data set [16] is Mus musculus. Kind of data set: Hypolipidemic activity in ob/ob mouse assessed as decrease in plasma LDL-C levels at 1 mg/kg administered daily via oral gavage for 31 days relative to vehicle-treated control. It is filed as functional. Details: scale not given: the % may be the effect or the level left.
In another data set the test system is Lachnospiraceae. As to the kind of experiment: Increase in Lachnospiraceae levels in cecum of ob/ob mouse assessed as increase in level of gut butyrate at 3 mg/kg administered daily via oral gavage for 31 days by GC-MS analysis. It is filed as functional, organism-based. In outline:
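Feces collected from ob/ob mice after 3.0 mg/kg gavage treatment; samples lyophilized, ground, 40 mg powder extracted with 1 mL MeOH, sonicated, centrifuged; supernatant analysed for short-chain fatty acids by GC-MS.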

Data set [17] deals with Mus musculus. As to the kind of experiment: Hypolipidemic activity in antibiotic-treated ob/ob mouse assessed as decrease in plasma triglycerides levels at 3 mg/kg administered daily via oral gavage for 3 weeks. It is filed as functional, organism-based. In outline: as §5
In data set [18] the test system is Mus musculus. As to the kind of experiment: Hypolipidemic activity in antibiotic-treated ob/ob mouse assessed as decrease in hepatic triglycerides levels at 3 mg/kg administered daily via oral gavage for 3 weeks. It is filed as functional, organism-based. In outline: as §5
In the next data set the test system is Selenomonas. Kind of data set: Decrease in Selenomonas levels in cecum of ob/ob mouse at 3 mg/kg administered daily via oral gavage for 31 days by 16S rRNA gene high-throughput sequencing method. It is filed as functional, organism-based. In a few lines: as §3
Data set [19] concerns Mus musculus. Kind of data set: Hypoglycemic activity in ob/ob mouse assessed as decrease in blood glucose AUC at 0.3 to 3 mg/kg administered daily via oral gavage for 27 days by ITT. It is filed as functional, organism-based. In outline: as §4
Data set [20] is described as follows: Chemical stability of the compound at 0.4 mg/ml at room temperature after 3 weeks by HPLC method. Particulars: 504 h. It is filed as physicochemical.

Regarding `CC(C)=CCC/C(C)=C/CCC1=C[C@H](c2ccc(C(C)(C)C)cc2)OC1=O`, the half-life in data set [1] is 1.8 h. The outcome in the data set on Mus musculus [2], with Mus musculus [5], in the data set with Mus musculus [7], with Betaproteobacteria, with Mus musculus [10] and in the data set with Mus musculus [11] was Active. Besides, the outcome in the data set with Mus musculus [14], with Oscillibacter, with Lachnospiraceae, with Mus musculus [17], with Selenomonas and with Mus musculus [19] was Active. The Activity in the data set with Mus musculus [3] is 47%; in the data set on Mus musculus [4], 40.9%; in the data set with Mus musculus [6] it was “Non-Toxic”; in the data set on Mus musculus [8], 78%; in the data set on Mus musculus [9], “Non-Toxic”; in the data set on Mus musculus [12], 29.8%. Besides, the Activity in the data set on Mus musculus [16] came to 43%. Further, the outcome in the data set with Mus musculus [13], with Mus musculus [15] and in the data set on Mus musculus [18] was inactive. In addition, the Stability result in data set [20] was “Stable”.
